The list is not random: actives were taken first. Their share in the collection is about 0.6%.
PolyA inhibitor – blocks polyadenylation in yeast reporter cells | S. cerevisiae SKY197-pL101 polyadenylation reporter, beta-gal luminescence; efflux-impaired pdr1/pdr3 knockout yeast; score 100 = 6 SD above DMSO | activity score, % at 12 µM | 300,000 compounds, 0.02% hits | AID 1875;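 active means lowest replicate activity score at least 50, where 100 means six control SD above control mean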;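 further: yeast exposed to compound for 9 h at 30 °C; higher score means more reporter readthrough which indicates perturbed polyadenylation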
GSK3 alpha inh – inhibitors of human GSK-3 alpha kinase; ADP-Glo luminescence, 60 min; 320,000 compounds, 0.1% hits; AID 2650; inhibition, % at 10 µM;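 active means more than half of replicates show inhibition above 20%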;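 further: GST-tagged GSK-3 alpha with peptide substrate and 25 µM ATP; 0% = DMSO neutral wells and 100% = GW8510 positive control wells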
Efflux pump inh – blocks antifungal efflux pumps in multiplex yeast assay. S. cerevisiae Candida pump triplex, Nile Red efflux. inhibition, % at 10 µM. 330,000 compounds, 0.44% hits;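 active means plate passing quality check with inhibition over a set limit, or well fluorescence over plate mean plus 4 SD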;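 further: Nile Red retained in pooled yeast measured as flow cytometry median fluorescence; 0% = buffer negative control and 100% = Enniatin B positive control; higher means more Nile Red kept so more efflux inhibition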
GSK3beta inhib – blocks human GSK3beta kinase activity | P49841 | GST-GSK3beta kinase, ADP-Glo luminescence, 60 min; stronger effect = lower value | activity score (negative = inhibition), % at 10 µM | 300,000 compounds, 0.038% hits | AID 2097;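 active means more than half of replicate wells score below -50%, meaning over 50% inhibition versus plate controls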;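 further: 0% = median DMSO wells and -100% = median GW8510 positive control wells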
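Assay system: GST-fused GSK3beta enzyme, cell-free / Medium: Tris pH 7.5 buffer with MgCl2, DTT, BSA, heparin / Also added: peptide substrate plus 25 µM ATP (final) / Compound: 10 µM single point / Timing: kinase reaction with compound 60 min at room temperature / Detection: ADP-Glo luminescence / Benchmarks: DMSO neutral wells and GW8510 at 20 µM as positive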
STK33 kinase inh – inhibitors of human STK33 kinase; Q9BYT3; 320,000 compounds, 0.073% hits; purified STK33, MBP phosphorylation, ADP-Glo luminescence; inhibition, % at 10 µM;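 active means inhibition at or above 25%, using the most active replicate where run in duplicate; inactive means inhibition below 25%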
Target sequence (Q9BYT3 whole entry, looked up): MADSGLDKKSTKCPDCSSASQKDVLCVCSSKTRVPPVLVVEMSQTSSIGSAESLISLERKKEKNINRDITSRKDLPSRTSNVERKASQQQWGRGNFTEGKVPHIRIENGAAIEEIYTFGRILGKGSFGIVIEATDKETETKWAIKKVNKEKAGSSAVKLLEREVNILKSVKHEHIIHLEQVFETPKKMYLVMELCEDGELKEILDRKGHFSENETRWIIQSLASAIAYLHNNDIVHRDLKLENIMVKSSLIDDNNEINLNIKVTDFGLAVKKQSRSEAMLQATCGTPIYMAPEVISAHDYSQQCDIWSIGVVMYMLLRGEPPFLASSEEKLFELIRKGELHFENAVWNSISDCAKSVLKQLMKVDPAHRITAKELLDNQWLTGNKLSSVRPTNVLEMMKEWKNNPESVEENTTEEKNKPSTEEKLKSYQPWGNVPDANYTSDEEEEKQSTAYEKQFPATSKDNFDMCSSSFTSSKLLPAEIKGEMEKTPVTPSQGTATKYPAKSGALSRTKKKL
Cmpd fluor yeast – flagged as fluorescent in efflux inhibitor counter-screen. fluorescence ratio to DMSO, % at 10 µM. S. cerevisiae AD/pABC3, compound fluorescence, flow cytometry. 1,700 compounds, 4% hits. shares compounds with Efflux pump inh;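 active means fluorescence ratio to DMSO above its plate's cutoff, the plate mean ratio plus 5 SD, cut at about 210% in these data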;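 further: unstained yeast with no Nile Red so the signal is compound autofluorescence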
CaMdr1 efflux inh – Candida Mdr1 efflux pump inhibition; shares compounds with Efflux pump inh; S. cerevisiae AD/CaMDR1, Nile Red efflux, flow cytometry; inhibition, % at 10 µM; 1,700 compounds, 1% hits; in the data active means inhibition above about 26%;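 further: 0% = DMSO vehicle and 100% = reference inhibitor; higher means more Nile Red retained so more efflux inhibition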
Cdr2 pump inh – inhibitors of Candida albicans Cdr2 efflux pump. S. cerevisiae AD/CaCDR2, Nile Red retention, flow cytometry. 1,700 compounds, 4% hits. shares compounds with Efflux pump inh. AID 588520. Nile Red retention ratio vs DMSO, % at 10 µM; in the data active means Nile Red retention ratio vs DMSO above about 190%;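 further: higher ratio means more blocking of Cdr2 efflux of the dye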
Cdr1 pump inh – Candida Cdr1 efflux pump inhibition. 1,700 compounds, 1% hits. inhibition, % at 10 µM. shares compounds with Efflux pump inh. S. cerevisiae AD/CaCDR1, Nile Red efflux, flow cytometry;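 active means inhibition above the screen-wide mean plus twice its standard deviation, cut at about 32% in these data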
Numbers without * were called inactive; / = not tested or not shown.

SMILES | PolyA inhibitor | GSK3 alpha inh | Efflux pump inh | GSK3beta inhib | STK33 kinase inh | Cmpd fluor yeast | CaMdr1 efflux inh | Cdr2 pump inh | Cdr1 pump inh
CCOC(=O)c1c(NC(=O)COC(=O)c2ccncc2)sc(C)c1C | -9 | 6 | 0.5* | -4 | 0 | 95 | 0 | 101 | 0
N=C(N)SCC1=CCS(=O)(=O)C1 | 2 | 5 | 0.8* | 0 | 0 | 101 | 0 | 96 | 0
O=C(Nc1sc2c(c1C(=O)O)CCC2)c1ccccc1Cl | -17 | -3 | 0.5* | -1 | -1 | 100 | 0 | 107 | 0
COc1ccccc1C(=O)NC(=Nc1nc2ccccc2o1)NC(=O)c1ccccc1OC | -5 | 0 | 0 | 0 | 1 | / | / | / | /
CCn1ncc(Br)c1C(=O)Nc1sc2c(c1C(=O)OC)CCC2 | 18 | 4 | 0 | -4 | -1 | 98 | 0 | 112 | 0
O=C(CN1C(=O)/C(=C\C=C\c2ccccc2)SC1=S)Nc1ccc(F)cc1 | 8 | 0 | 0 | 2 | 0 | / | / | / | /
CCOC(=O)c1c(NC(=O)c2ccncc2)sc(C)c1C | -4 | -1 | 0 | 2 | 0 | / | / | / | /
CCOc1ccc2nc(NC(=O)CCn3cccc3)sc2c1 | -3 | 0 | 1.0* | -4 | -1 | 111 | 0 | 96 | 0
Cc1cccc(S(=O)(=O)Nc2nc3ccccc3nc2Nc2ccc3c(c2)OCO3)c1 | -12 | 1 | 10.0* | 1 | -2 | 106 | 0 | 118 | 0
COc1ccc(N(C)S(=O)(=O)c2ccc(Cl)c(C(=O)NCCc3ccc(Cl)cc3)c2)cc1 | -12 | -1 | 0 | -2 | -1 | / | / | / | /
CCCC(=O)Nc1nc2ccc(OCC)cc2s1 | -12 | 0 | 0 | 0 | 2 | / | / | / | /
Cc1cccc(-c2noc(-c3ccccc3C(=O)NCc3ccco3)n2)c1 | -23 | -1 | 0 | 2 | 0 | / | / | / | /
O=C(NC(=Nc1nc2ccccc2o1)NC(=O)c1ccccc1)c1ccccc1 | -11 | / | 1.2* | -2 | / | 102 | 0 | 127 | 1
COc1cccc(C=Nc2cccc3c(=O)[nH][nH]c(=O)c23)c1O | -28 | -1 | 0 | 2 | / | / | / | / | /
Cc1nn(-c2ccc([N+](=O)[O-])cc2)c2c1C(c1cccc(Br)c1)N1C(=N2)C(=O)Nc2ccccc21 (stereo not drawn) | 15 | -2 | 1 | 1 | 0 | 109 | 0 | 103 | 0
COC(=O)c1c(NC(=O)c2nn(C)cc2Cl)sc2c1CCCC2 | -32 | -1 | 0 | -2 | -1 | / | / | / | /
Cc1nn(-c2ccccc2)c2c1C(c1ccc(Cl)cc1)N(c1ccccc1)C(=O)N2 (stereo not drawn) | 3 | -1 | 0 | -1 | -2 | / | / | / | /
COC(=O)c1c(NC(=O)c2ccn(C)n2)sc2c1CCC2 | -1 | 1 | 0 | -2 | -2 | 102 | 0 | 106 | 0
COc1ccc(C(=O)Nc2ccc3c(c2)nc(CCNC(=O)c2ccco2)n3C)cc1 | 9 | -1 | 0 | 3 | 3 | / | / | / | /
O=S(=O)(Nc1nc2ccccc2nc1Nc1ccc2c(c1)OCO2)c1ccccc1 | -6 | 1 | 0 | 4 | -4 | / | / | / | /
CCn1ccc(C(=O)Nc2sc3c(c2C(=O)OC)CCC3)n1 | / | / | 0.6* | -17 | 4 | 93 | 0 | 95 | 0
Cc1nn(-c2ccccc2)c2c1C(c1ccc([N+](=O)[O-])cc1)N1C(=N2)C(=O)Nc2ccccc21 (stereo not drawn) | 9 | -2 | 0 | 2 | -1 | 99 | 0 | 87 | 0
Cn1ncc(Cl)c1C(=O)Nc1sc2c(c1C(N)=O)CCC2 | -25 | 20 | 0 | -1 | 6 | 92 | 0 | 98 | 0
O=C(COC(=O)CCN1C(=O)/C(=C\C=C\c2ccccc2)SC1=S)Nc1cc(F)ccc1F | -3 | 0 | 0.8* | 4 | -2 | 105 | 0 | 106 | 0

High-throughput results as filed in PubChem.
